This note sets out measurements from ChEMBL document CHEMBL1140780, “The expedient synthesis of 1,5-benzothiazepines as a family of cytotoxic drugs” (Bioorg Med Chem Lett, 2008).

Where only a bound is given, the exact number is not on record here.

The subject of series [1] is HL-60. Kind of series: Photocytotoxicity against human HL60 cells irradiated with 1.25 J cm^-2 ultraviolet radiation after 72 hrs by MTT assay. The class given is functional. Conditions: HL-60, light or radiation study. The method, boiled down: (§1)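 Culture media, each with penicillin G, streptomycin and 10% FBS: HL-60 in RPMI-1640, NCTC 2544 in DMEM, LoVo in Ham's F12. Seeding was 8 × 10³ HL-60 or 5 × 10³ NCTC 2544/LoVo cells per well, 18 h at 37 °C. Drug in DMSO diluted with HBSS pH 7.2 was added for 30 min at 37 °C, then UVA applied (dose measured at 365 nm). Medium was replaced, 72 h incubation, MTT read-out. GI50 is the concentration giving 50% growth inhibition.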

Series [2] relates to HL-60. Kind of series: Photocytotoxicity against human HL60 cells irradiated with 2.5 J cm^-2 ultraviolet radiation after 72 hrs by MTT assay. The class given is functional. To be noted: HL-60, light or radiation study. The method, boiled down:
as §1

The nature of series [3]: Photocytotoxicity against human NCTC 2544 cells irradiated with 1.25 J cm^-2 ultraviolet radiation after 72 hrs by MTT assay. Type of series: cell-based. An outline of the steps:
as §1

The subject of series [4] is LoVo. The series can be described thus: Photocytotoxicity against human LoVo cells irradiated with 2.5 J cm^-2 ultraviolet radiation after 72 hrs by MTT assay. Type of series: functional. Conditions: light or radiation study. The method, boiled down:
as §1

Series [5] relates to LoVo. Kind of series: Photocytotoxicity against human LoVo cells irradiated with 1.25 J cm^-2 ultraviolet radiation after 72 hrs by MTT assay. Type of series: functional. Conditions: light or radiation study. The method, boiled down: as §1
Series [6] can be described thus: Photocytotoxicity against human NCTC 2544 cells irradiated with 2.5 J cm^-2 ultraviolet radiation after 72 hrs by MTT assay. Type of series: cell-based. The method, boiled down:
as §1

With `COc1ccc2c(c1)SC(C(=O)O)CC(c1ccc(F)cc1C)=N2` (stereo not given), the GI50 was more than 10 µM with HL-60 [1] and 10 µM with HL-60 [2].

For `Cc1cc(F)ccc1C1=Nc2ccc(Cl)cc2SC(C(=O)O)C1` (stereo not given), the GI50 in the series on HL-60 [1] was more than 10 µM; in the series on HL-60 [2] it was 6.8 µM.

On to `Cc1cc(F)ccc1C1=Nc2c(Br)cccc2SC(C(=O)O)C1` (stereo not given), for which the GI50 at 72 h in series [3] and in series [6] was more than 20 µM in each case. Moreover, the concentration for 50% growth inhibition (GI50) was 2.5 µM with HL-60 [1], 13.2 µM in the series with LoVo [4], more than 20 µM with LoVo [5] and 0.9 µM in the series on HL-60 [2].

For the compound `Cc1cc(F)ccc1C1=Nc2c(F)cccc2SC(C(=O)O)C1` (stereo not given), the figures for the GI50 at 72 h in series [3] and in series [6] were 7 µM and 2.6 µM, respectively. Further, the concentration for 50% growth inhibition (GI50) in the series with HL-60 [1] was 6.6 µM; in the series with LoVo [4], 1.94 µM; in the series with LoVo [5] it was 3.8 µM; in the series on HL-60 [2] it was 0.8 µM.

Take `Cc1cc(F)ccc1C1=Nc2c(Cl)cccc2SC(C(=O)O)C1` (stereo not given): the results for the GI50 at 72 h in series [3] and in series [6] were more than 20 µM and 6.9 µM, respectively. For the same compound, the concentration for 50% growth inhibition (GI50) is more than 10 µM with HL-60 [1], 9.8 µM in the series on LoVo [4], 16.8 µM in the series with LoVo [5] and 6.9 µM in the series on HL-60 [2].

With `Cc1ccc2c(c1)SC(C(=O)O)CC(c1ccc(F)cc1C)=N2` (stereo not given), the 50% growth inhibitory concentration (GI50) is more than 10 µM in the series with HL-60 [1] and 10 µM in the series with HL-60 [2].

Turning to `COc1cccc2c1C(=O)c1c(O)c3c(c(O)c1C2=O)C[C@@](O)(C(=O)CO)C[C@@H]3O[C@H]1C[C@H](N)[C@H](O)[C@H](C)O1` [DOXORUBICIN], the figures for the concentration for 50% growth inhibition (GI50) at 72 h in series [3] and in series [6] were 3.04 µM and 1.32 µM, respectively. In addition, the concentration for 50% growth inhibition (GI50) with HL-60 [1] was 2.36 µM; in the series with LoVo [4], 5.48 µM; in the series on LoVo [5], 8.54 µM; in the series on HL-60 [2], 1.45 µM.
